The text below walks through data of ChEMBL document CHEMBL4513216, “Probing the Open Global Health Chemical Diversity Library for Multistage-Active Starting Points for Next-Generation Antimalarials” (ACS Infect Dis, 2020).

The series in a line: Toxicity liver stage against HepG2, at 10uM. The conditions noted are these: human, HepG2-A16-CD81EGFP cells; read-out: INHIBITION
Also on record: test concentration 10 uM, cell line HepG2-A16-CD81EGFP. The series is classed as cell-based. In outline:
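Uninfected HepG2-A16-CD81EGFP cells, 3 × 10^3 per well, 1536-well, plated on prespotted compound at 10 μM final, parasite-free screening media added to match infected plates; puromycin 10 μM positive, DMSO 0.5% negative; run in parallel with 48 h PbLuc assay at 37 °C, 5% CO2; viability by CellTiter-Glo luminescence, normalized to controls.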
For `CC(C)OCCN1CCC(Nc2ncccn2)CC1`, the cytotoxicity at 10 µM is -1%. Next, `COc1ccc(-c2cnc(N(C)C)nc2C2CN(C(C)=O)CCO2)cc1` (configuration not stated): -31.9%.

For `Cc1nc(C)c(C(=O)N2Cc3ccccc3OCC2Cn2ccnc2)s1` (configuration not stated), the cytotoxicity at 10 µM is 9.21%. The result for `O=C(Nc1ccccc1)c1ccc2c(c1)C1(CCCCC1)CN2` reads -31.5%; that for `Cc1nc(N2CCOCC2)nc(C)c1NC(=O)c1ccco1`, 1.9%; that for `Cc1cnn(CCNCc2ccc(C#N)cc2F)c1`, -2.73%. The result for `CCC(CC)(CCCNC(=O)c1c(C)noc1C)C1OCCO1` reads 1.98%. Next, `O=C(NCCSC1CCCC1)c1cc(Cl)ccn1`: -15.5%; `c1cnc(N2CCCC(c3csc(Nc4cnccn4)n3)C2)nc1` (configuration not stated): 8.33%.

On to `O=C(CN1C=Nc2ccccc2S1(=O)=O)NCC1CC1`, for which the cytotoxicity at 10 µM was -10.2%.

Consider `CN1CCC(N(C)C[C@H]2CC[C@@H](Cc3ccc4c(cnn4C)c3)O2)CC1`, for which the cytotoxicity at 10 µM is 5.03%. In the case of `Cc1ccc(C)c(S(=O)(=O)N2CCN(C)C3(CCC(=O)N(C)CC3)C2)c1` (configuration not stated), the cytotoxicity at 10 µM came out at 7.01%.

Take `CN(C)C(=O)c1cn[nH]c1C1CCCN1Cc1nccn1C` (configuration not stated): the cytotoxicity at 10 µM was -1.08%.

For `COCc1nc(CNC2CCSCC2)no1`, the cytotoxicity at 10 µM was -9.87%. The result for `CS(=O)(=O)c1ccccc1C(=O)NCCCN1CCc2ccccc2C1` reads 1.01%. Next, `Cn1ccnc1CN1CCCCC1c1nc(-c2ccccc2)no1` (configuration not stated): -47.5%; `CCN(c1ccccc1C(=O)O)S(=O)(=O)c1cccc2cccnc12`: 1.28%; `Cc1noc(C)c1CN1CCC2(CC1)CC(Oc1cccnc1)C2`: 23.2%. In the case of `Fc1ccccc1OCCN1CCCCC1Cn1cncn1` (configuration not stated), the cytotoxicity at 10 µM was -18.9%. Next, `COc1ccc([C@@H]2CN(C(=O)CS(C)(=O)=O)C[C@H]2NC(C)=O)cc1`: 0.541%; `Cc1ccc(NC2(C(=O)NCCCc3c(C)n[nH]c3C)CCCC2)cc1`: -10.1%; `COCCC1(CNC(=O)Nc2ccc(-n3cccn3)cc2)CCC1`: -2.75%. The result for `CCNc1ncc(C(=O)NCCc2ccc(C)c(C)c2)cn1` reads -5.1%.

In the case of `CC(CS(C)(=O)=O)N(C(=O)c1ccc(Cl)s1)C1CC1` (configuration not stated), the cytotoxicity at 10 µM came to 1.51%. The result for `CCC[C@@H]1CN(Cc2cnc(-c3cccs3)nc2)C[C@H]1C(=O)O` reads -22.9%; that for `Cc1nc[nH]c1C(=O)N1CCCC2(C1)C(=O)N(C)c1ccccc12` (configuration not stated), -6.01%. With `Cc1noc(C)c1CN(C)C(=O)NC1CCN(c2ncccn2)CC1`, the cytotoxicity at 10 µM was -19.1%. Next, `COCCNc1ncc(-c2onc(C)c2C)c(-c2ccco2)n1`: 5.92%. As to `CCN(CC(F)(F)F)C(=O)C1CCCN(Cc2cscn2)C1` (configuration not stated), the cytotoxicity at 10 µM was -8.64%. As for `CN(CCc1ccccc1)C1CCCN(Cc2nccn2C)C1` (configuration not stated), the cytotoxicity at 10 µM was -18.5%.

Consider `O=C(CCn1ccc2ncccc2c1=O)N1CCCC1`, for which the cytotoxicity at 10 µM was -1.93%. The result for `O=S(=O)(Cc1ccccc1)c1nnc(N2CCOCC2)s1` reads -4.65%; that for `c1cc(-c2c[nH]c([C@@H]3COCCN3Cc3csnn3)n2)ccn1`, 3.07%; that for `Cc1nn(C)c(N(C)C)c1CNCCCN(C)S(C)(=O)=O`, -4.07%. Consider `COc1cc(C2SC(C)=Nc3c2c(=O)[nH]n3C2CCCC2)ccc1O` (configuration not stated), for which the cytotoxicity at 10 µM was found to be 3.54%. The result for `O=C(Cc1ccc2c(c1)CCO2)N1CCCC(n2cccn2)C1` (configuration not stated) reads 5.67%; that for `Cc1noc(C)c1CNC1CCN(c2ccccc2OC(F)F)C1` (configuration not stated), 9.5%. In the case of `CCn1cc(CNc2ccc(F)c(N3CCCS3(=O)=O)c2)cn1`, the cytotoxicity at 10 µM was -17%. Next, `CC(C)C1CN(c2ncccn2)CCC(=O)N1CC1CC1` (configuration not stated): 0.0666%. Next, `CCN(CC)[C@@H]1CN(Cc2ccc(C)o2)[C@@H]2CCCO[C@H]12`: -148%; `CC(CCc1ccco1)NC(=O)Nc1cc(C(F)(F)F)c[nH]c1=O` (configuration not stated): -6.9%. On to `NCC1CN(c2nc(-c3cccnc3)nc3c2CCNCC3)CCO1` (configuration not stated), for which the cytotoxicity at 10 µM was -17.6%.

Consider `Cc1ccc(N2CCCC(NCc3cc(C)on3)C2)nn1` (configuration not stated), for which the cytotoxicity at 10 µM was -4.8%. The result for `CCCC(C#N)NC(=O)CCCOc1cccc(C(C)=O)c1` (configuration not stated) reads -46.2%. The result for `Cc1cccn2cc(CC(=O)N3CCCC(n4cncn4)C3)nc12` (configuration not stated) reads -7.31%. Next, `Cc1ccccc1CNC(=O)N1C[C@@H]2C[C@H](C(=O)N3CCCC3)[C@H](C1)O2`: 5.68%. Consider `FC(F)(F)C1CN(c2nc(-c3ccccc3)no2)CCO1` (configuration not stated), for which the cytotoxicity at 10 µM is -1.52%.

On to `CN(C)c1cccc(C(=O)NCC(O)c2cccs2)c1` (configuration not stated), for which the cytotoxicity at 10 µM was determined as 16.6%. The result for `OC(CN(Cc1ccccc1)Cc1ccon1)c1ccco1` (configuration not stated) reads 4.42%.

As to `Cn1cccc1C(=O)NC[C@H]1C[C@@H]2CN(C(=O)c3ccco3)C[C@@H]2O1`, the cytotoxicity at 10 µM is -105%. Take `CCS(=O)(=O)N1CCCCC1c1nc(C(C)C)no1` (configuration not stated): the cytotoxicity at 10 µM amounted to 13.6%. Next, `COc1ccc(CC(=O)N2CCN(C)c3ncccc3C2)cc1`: -5.79%. Next, `CCN1CCN(C(=O)c2ccnc(N(C)C)c2)CC1`: -0.0916%; `CC(CCN1CCn2nc(CNC(=O)N(C)C)cc2C1)c1ccccc1` (configuration not stated): -11.8%. Next, `CCC(Oc1ccc(N(C)S(C)(=O)=O)cc1)C(N)=O` (configuration not stated): -4.18%; `CCCc1cc(NCCn2cccn2)n2ncnc2n1`: 5.28%; `Cc1cc(C)n(CC2CCCN2CC(=O)N(C)Cc2ccco2)n1` (configuration not stated): -12.2%.

Consider `CCN1CCCC1CNCc1cc2cc(OC)ccc2[nH]c1=O` (configuration not stated), for which the cytotoxicity at 10 µM is -10.2%. The result for `Cc1ccc(NCCCNC(=O)NCc2c(C)cc(C)[nH]c2=O)nc1` reads -45.2%; that for `CCc1nc(CN2CCCC(NCc3nnc(C4CC4)o3)C2)no1` (configuration not stated), -5.73%; that for `NC(=O)C1CCN(C(C(=O)O)c2ccc(Cl)c(C(F)(F)F)c2)CC1` (configuration not stated), -107%. The result for `Cc1nc(O)cc(C2CCN(C(=O)CN(C)c3ccccc3)CC2)n1` reads 8.92%; that for `CCOc1ccc(C(=O)N2CCCS2(=O)=O)cc1OC`, -7.42%; that for `Fc1cnc(N2CC[C@@H](N3CCOCC3)[C@@H]2Cc2ccccc2)nc1`, 3.67%.

As for `COCCN1CCC(c2nc3ccc(-c4ccccc4)cn3n2)CC1`, the cytotoxicity at 10 µM is -8.84%. Next, `Cc1cc(NC(=O)C(C)C)n(-c2nc(C)c(C)c(=O)[nH]2)n1`: 43.1%; `CC[C@@H](Cn1ncc2ccccc2c1=O)NC(=O)c1cnccn1`: 6.4%. As for `Cn1cc(NC(=O)c2cccc(C(F)(F)F)c2)c(=O)n(C)c1=O`, the cytotoxicity at 10 µM came to 0.49%. On to `CC(C)C(NC(=O)c1ccc(Cl)cc1Cl)C(=O)Nc1cnn(C)c1` (configuration not stated), for which the cytotoxicity at 10 µM was -2.65%. In the case of `C[C@H](NC(=O)N1CCC(Cc2ccccc2)CC1)C(=O)O`, the cytotoxicity at 10 µM was -1.65%. Regarding `NCC(=O)N1CCCC1c1nccnc1Nc1ncccn1` (configuration not stated), the cytotoxicity at 10 µM was -2.42%.

Turning to `CNC(=O)[C@@H]1C[C@H]2CN(C(=O)c3ccccn3)C[C@H]2N1C(C)C`, the cytotoxicity at 10 µM was 7.45%. As to `O=C(NC1CC1)NC(c1ccc(F)cc1)C1CC1` (configuration not stated), the cytotoxicity at 10 µM is -0.158%. On to `O=C(Cc1csc(-c2ccsc2)n1)N1CCN(c2cnccn2)CC1`, for which the cytotoxicity at 10 µM was -7.12%. Next, `CNc1nc(N2CCC3(CCCNC3=O)C2)nc2c1CCC2` (configuration not stated): -4.95%; `CCCn1cnnc1CNC(=O)CC1C(=O)NCCN1C(C)C` (configuration not stated): 0.445%; `O=c1c(NCCO)c(N2CCN(c3ccccc3)CC2)c1=O`: -6.95%. The result for `COc1ccccc1Oc1ncccc1CNC(=O)C(O)C(F)(F)F` (configuration not stated) reads -3.37%.

Turning to `Cc1nc(CN2CCCCC2CCc2ccc(O)cc2)co1` (configuration not stated), the cytotoxicity at 10 µM was found to be 2.72%. For the molecule `CN(CCOc1cccc(S(C)(=O)=O)c1)CC(F)F`, the cytotoxicity at 10 µM was 13%. Consider `Cc1ncc(CN2CCC(c3nc4cc(Cl)ccc4o3)CC2)s1`, for which the cytotoxicity at 10 µM was 51.7%.

On to `CN1C[C@H](COCC2CC2)[C@H]2CCN(Cc3ccco3)CC[C@H]2C1=O`, for which the cytotoxicity at 10 µM was -4.84%. The result for `CCc1nnc(CN2CCCN(C(=O)c3ccccn3)CC2)o1` reads -5.56%; that for `CC(C)c1cc(C(=O)N(C)C(C)c2nccs2)no1` (configuration not stated), -9.15%; that for `CCN(CC1CCOCC1)C(=O)Cn1cccc(C(F)(F)F)c1=O`, -10.2%. The result for `O=C(C1CSc2ccccc2O1)N1CCN(CCO)CC1` (configuration not stated) reads -6.29%; that for `O=C(c1ccc2c(c1)OCO2)N1CCCC(n2cccn2)C1` (configuration not stated), -8.4%; that for `NC(=O)c1cnn2c1NCC(CNCCCOc1ccccc1F)C2` (configuration not stated), -5.56%. Regarding `CCn1c(CN(C)C)nnc1C1CCN(Cc2cccc(OC)c2)CC1`, the cytotoxicity at 10 µM is -13.6%. For the molecule `COc1ccccc1N1CCN(C(=O)CCCS(N)(=O)=O)C(C)C1` (configuration not stated), the cytotoxicity at 10 µM worked out at 6.15%. Next, `O=C1CC(c2ccc(F)c(F)c2)c2snc(C(=O)O)c2N1` (configuration not stated): 6.95%; `COc1ccc(C(=O)N2CC(=O)N(Cc3cccs3)CC(O)C2)cc1` (configuration not stated): 4.43%.

Consider `Cc1noc(C)c1CN1CCc2ncnc(-c3ccccc3)c2CC1`, for which the cytotoxicity at 10 µM was -89.9%. Consider `CCC(C)(CC)NC(=O)COc1nn(C)c2nc(C)cc(C)c12`, for which the cytotoxicity at 10 µM is -6.17%.

For the molecule `O=c1[nH]c(-c2ccc(F)c(F)c2)nc2c1CCNC2`, the cytotoxicity at 10 µM is 2.06%. Take `C1CCC(CNC2CCCN(Cc3noc(C4CC4)n3)C2)C1` (configuration not stated): the cytotoxicity at 10 µM is -2.34%.

As to `COC(=O)CC1CSCCN1C(=O)CCc1c(C)nn(C)c1C` (configuration not stated), the cytotoxicity at 10 µM is -2.65%.
